The chains are these.
B1: tRNA (parent)
chain: GUUCCGUUGGCGUAAUGGUAACGCGUCUCCCUCCUAAGGAGAAGACUGCGGGUUCGAGUCCCGUACGGAACG

Variants at the floor of the assay were thinned out. Some results are limits rather than exact numbers.

In this data set the parent is B1. Put plainly: yeast fitness relative to wild type (ratio to wild type); higher = fitter; tRNA-Arg(CCU), competitive growth, 37 C, YPD. In a few lines: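 A pool of Saccharomyces cerevisiae strains, each with a tRNA-Arg(CCU) gene variant at the native genomic locus, was competed in YPD at 37°C for 24 hours across six parallel replicates. The variants had been chemically synthesised at a 3% per-site mutation rate over 69 sites, and gene amplicons before and after competition were read by 100-nucleotide paired-end sequencing. Darwinian fitness relative to wild type rested on changes in genotype frequencies. Genotypes required ≥ 100 starting reads, and estimates < 0.5 were set to 0.5.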
As for GUUCCGUUGGCAUAAUGGUAACGCGUCUCCCUACUAAGGAGAAGACUGCGGGUUCGAGUCCCGUACGGAACG [G12A C33A], the yeast fitness came to 0.644.
Regarding GUUACGUUGGCGUAAUGGUAGCGCGUUUCCCUCCUAAGGAGAAGACUGCGGGUUCGAGUCCCGUACGGAACG [C4A A21G C27U], the yeast fitness was 0.686.
Take GUUCCGUUGGCGUAGUGGUAACGCGUCUCCCUCCUAAGGAGAAGACUGCGGGUUCGCGUCCAGUACGGAACG [A15G A57C C62A]: the yeast fitness was at most 0.5.
For GUUCCAUUGGCGUAAUGGUAACGUGGCUCCCUCAUAAGGAGAAGAGUGCGGGUUCAAGUCCCGUAUGGAACG [G6A C24U U26G C34A C46G G56A C66U], the yeast fitness is at most 0.5.
As to GUUCCGUUGGCGUAAUGGUAACGCGUCUCCUUCCUAAGGAGAAGACUGCAGGUUCGAGUCCCGUACGGAUCG [C31U G50A A70U], the yeast fitness was 0.677.
In the case of GUUACGUUGGCGUAAUGGUAACGCGUCUCCCUCCUAAGGAGAAGACUGCGGGUUCGAGUCCCGUACCGAACG [C4A G67C], the yeast fitness was 0.69.
Consider GUUCCGUUGGCGUAAUGGUAACUCGUCUCCCUCCUAAGGAGAAGACUGCGGAUUAGAGUCCCGAACGGAACG [G23U G52A C55A U64A], for which the yeast fitness was at most 0.5.
With GUUCCGUUGGCGUAAUGGUUACGCGUCUCCCUCCUAAGGAGAAGACUGCGGGUUCGAGUCCGGUACGGAACG [A20U C62G], the yeast fitness amounted to 0.682.
With GUCCCAUUGGCGUAACAGUAACGCGUCUCCCUCCUAAGGAGAAGACUGCGGGUUCGAGUCCCGUACGGAACG [U3C G6A U16C G17A] the figure was at most 0.5; with GUUCAGUUGGCGUAAUGGUAACGCGUCUCCCUCCUAAGGAGAAGACUGCGGGUUCGAGUCCCGCACGGAACG [C5A U64C], 0.96; with GUUCCCUUGGCGUAAUGGUAAAGCGUCUCCGUCCUAAGGAGAAGACUGGGGGUUCGAGUCCCGUACGCAACG [G6C C22A C31G C49G G68C], at most 0.5.
With GUUCCGUUGGCGUAAUGGUAUCGCGUCUCCCUCCUAAGGGGAAGACUGCGGGUUCGUGUGCCGUACGCAACG [A21U A40G A57U C60G G68C], the yeast fitness was at most 0.5.
With GUUCCGUUGGCGUAAUGGUAACGCGUCUCCCUAGUAAGGAGAAGACUGCAGGUUCGAGUCCCGUACGGAACG [C33A C34G G50A], the yeast fitness is 0.517.
As to GUUCCGUUGGGGUUAUGGUAACGCGUCUCCCUCCUUACGAGAAGACUGCGGGUUCGAGUCCCGUACGGAACG [C11G A14U A36U G38C], the yeast fitness stood at 0.553.
With GUUCCGUUGGCGCGAUGGUAACGCGUCUCCCUCCUAAGGAGAAGACUGCGGGUUCGAGUCCCGUACGGAACG [U13C A14G], the yeast fitness was determined as 0.704.
Turning to GUUCCGUUGGCAUAACGGUAACGCGUAUCCCUCCUAAGGAGAAGACUGCGGGUUCGAGUCCCGUACGGACCG [G12A U16C C27A A70C], the yeast fitness is at most 0.5.
For the variant GUUCCGUUGGCGUGGUGGUAACGCGUCUCCCUCCUAAGGAGAAGACUGCGGGUCCGAGUCCCGUACGGAACG [A14G A15G U54C], the yeast fitness turned out to be 0.569.
As to GUUCCGUUGGCGUAAUGGUAACGAGUCUCCUUCCUAAGGAGAAGAUUGCGGGUUCGAGUCCCGUACGGAACG [C24A C31U C46U], the yeast fitness was found to be 0.785.
For the variant GUUCCGUUGGCGUAGUGGUAACGCGUCUCCCUCCUGAGGAGAAGACUGCGGGUUCGAGUCCCGUACGGAACG [A15G A36G], the yeast fitness turned out to be 0.867.
With GUUACGUUGGCGUAAUCGUAAUGCGUCUCCCUCCUAAGGAGAAGACUGCGGGUUCGAGUCCCGUACGGAACG [C4A G17C C22U], the yeast fitness was at most 0.5.
Regarding GUUCCGUGGGCGUACUGGUAACGCGUCUCCCUCCUAAGGAGAAGACUGCGGGUUCGAGUCCCGUACGGAACG [U8G A15C], the yeast fitness was determined as 0.598.
On to GUUCCGUUGGCGUAAUGGUAACGCCACUCCCUCCUAAGGAGAAGACUGCGGGUUCGAGUCACGUACGGAACG [G25C U26A C61A], for which the yeast fitness was at most 0.5.
As to GUUCCGCUGGCGUAAUGGUAACGCGUCUCCCUCGUAAGCAGGAGAGUGCGGGUUCGAGUCGCGUACGGAACG [U7C C34G G39C A42G C46G C61G], the yeast fitness was found to be 0.538.
For the variant GUUCCGUGGGCGUAAUGGUAAUGCGUCCCCCUCCUAAGGAGAAGACUGCGGGUUCGAGUCCAGUACGGAACG [U8G C22U U28C C62A], the yeast fitness was at most 0.5.
For GUUCCGUUGGCGUAAUGGUAACGCGUCUCCCACCUAAGGAGAGGACUGCGGGUUCGAGUCUCGUACGGAACG [U32A A43G C61U], the yeast fitness was at most 0.5.
The same measure for GUUCCGUUGGCCUAAUGGAAACGCGUCUCCCUCCUAAGGAGAAGACUGCGGGUUCGAGUCCCGUACGGAACG [G12C U19A]: 0.742.
GUUCCGUUGGCGUAAGGGUAACGCGUCUCCCUCCUAAGGAGAAAACUGCGGGUUCGAGUCCUGUACGGAACG [U16G G44A C62U]: the yeast fitness was 0.652.
For the variant GUUCCGUUGGGGUAAUGGCAACGCGUCUCCCUCCUAAGGAGAAGUCUGCGGGUUCGAGUCCCGUACGGAACG [C11G U19C A45U], the yeast fitness is at most 0.5.
Regarding GUUCCGUUGGCGUAAUGGUAACGCGUCUCCCUCAUAAGGAGAAGACUGCGGCUUCGAGUCCCCUACGGAACG [C34A G52C G63C], the yeast fitness was determined as 0.681.
As for GUUACGUUGGCGUAAUGGUAACGCGUCUCCCUGCUAAGGAGAAGGCUGCGGGUUCGAGUCCCGUACGGAUCG [C4A C33G A45G A70U], the yeast fitness is at most 0.5.
For GUUCCCUUGGCGUAAUGGUAACGCGUCUCCCUCCUAAGGAGAAGACUGCCGGUUCGAGUCCCGUACGGUACG [G6C G50C A69U], the yeast fitness came out at 0.554.
As to GUUCCGUUGGCGUAAUGGUAUCGCGUCUCCCUCCUAAGGAGUAGACUGCGGGUUCGGGUCCCGUACGGAACG [A21U A42U A57G], the yeast fitness was 0.548.
With GUUCCGUUGGCGUAAUGGUAUCGCGUCUCCCUCCUAAGGAGGAGACUGUGGGUUCGAGUCCCGUACGGAACG [A21U A42G C49U], the yeast fitness was at most 0.5.
On to GUUCCGUUGGCGUAAUGGUAAGGCGUCUCCCUCCUGGGGAGAAGACUGCGGGUUCGAGUGCCGUACGGGACG [C22G A36G A37G C60G A69G], for which the yeast fitness is at most 0.5.
For the variant GUUUGGUUGGCGUAAUGGUAACGCGUCUCCCUCCUAAGGAAAAGACUGCGGGUUCGAGUCCCGUACGGAACG [C4U C5G G41A], the yeast fitness worked out at 0.505.
In the case of GGUCCGUUGGCGUAAUGGUAACGCGUCUUCCUCCUAAGGAGAACACUGCGGGUACGAGUCCCGUACGGAACG [U2G C29U G44C U54A], the yeast fitness was 0.554.
Take GUUCCGUUGGCGUAAUGGUUACGCGUCUCCCUCCUAAGGAGAAGACUGCGGGUUCGAGUCCCCUACGGAACG [A20U G63C]: the yeast fitness was found to be 0.649.
For GUUCCGUUGGCGUAAUGGUAGCGCGUCUCCCUCCUUAGGAGAAGACUGCGGGAUCGAGUCCCGUACGGAACG [A21G A36U U53A], the yeast fitness came out at 0.58.
